In publication PMC2947842 (Bioorganic & medicinal chemistry, 2010):
Positions of bridges follow the written chain, without caps; N, C: chain ends. Non-standard residues stand in square brackets, D forms with d. Residues, ends and D or L forms follow the SMILES beside them.

Tested on: B16/F1 melanoma cells
Assay: Clonogenic cytotoxicity
Type: cell-based, murine
Details: 0.1 μM peptide, 3 h incubation at 37 °C, colonies after 6 days
Summary of the method: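 B16/F1 cells seeded at 200 cells/well and exposed for 3 h at 37 °C in culture medium to 0.1 μM test peptide, comparator peptides, or medium alone. Washed twice with PBS and regrown in medium for 6 days. Fixed in methanol:glacial acetic acid (3:1), hematoxylin-stained, and scored by microscope; colonies over 50 cells counted as survivors. Survival normalized to untreated (100%). Unpaired Student t-test, p<0.05.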

Molecule | Decrease in clonogenic survival in comparison with the untreated group [%]
CC(C)[C@H](NC(=O)[C@@H]1CCCN1C(=O)[C@H](CCCNC(=N)N)NC(=O)[C@H](CS)NC(=O)[C@H](Cc1c[nH]c2ccccc12)NC(=O)[C@H](CCCNC(=N)N)NC(=O)[C@@H](Cc1ccccc1)NC(=O)[C@H](Cc1c[nH]cn1)NC(=O)[C@H](CCC(=O)O)NC(=O)[C@H](CS)NC(=O)[C@H](CS)NC(=O)[C@H](CCCNC(=N)N)NC(=O)[C@@H]1CC(=O)N[C@@H](CCCNC(=N)N)C(=O)NCC(=O)N[C@@H](CC(=O)O)C(=O)N[C@H](Cc2ccc(O)cc2)C(=O)N1)C(N)=O [RGD-Arg-(Arg^11)CCMSH] (RGD[dY]DRCCEH[dF]RWCRPV-NH2; lactam N-5; C-terminus assumed) | 62
[Cys^3,4,10, D-Phe^7, Arg^11]α-MSH3-13 [(Arg^11)CCMSH] | 11
